High-throughput results (PubChem)
Only some compounds are listed: those with a hit (about 1.5% of all), similar ones and a draw of the others.
RAD54 inh: inhibitors of human RAD54 branch migration, primary screen, biochemical, fluorescence, single point; RAD54 Holliday junction branch migration, FAM/BHQ fluorescence; DNA repair and recombination protein RAD54-like (Homo sapiens), Q92698; actives 0.14% (n = 360,000); inhibition, % at 10.4 µM;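 active = mean normalized replicate activity at least 40 and at least half of replicates scoring 40 or more; inconclusive = only one of the two criteria met; inactive = mean below 40 and under half of replicates reaching 40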;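 also: inhibitors cause a drop in the FAM fluorescence signal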
dFosB act: activators of delta FosB homodimer, primary screen, biochemical, fluorescence polarization, TAMRA-CDK5 oligo, single point | Protein FosB (Mus musculus), P13346 | purified delta FosB; percent of positive-control signal above neutral wells | activation, % at 25 µM | actives 0.99% (n = 340,000) | AID 493131, 2011;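 active = mean activation above about 17%, with every replicate also reaching it, limit read from the data, passing the limit was not always enough; inconclusive = only one of the two conditions met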
RAD52 anneal inh: RAD52 DNA annealing inhibitors, primary screen, biochemical, FRET, single point, set 2; recombinant RAD52 DNA annealing, FRET fluorescence; DNA repair protein RAD52 homolog (Homo sapiens), P43351; inhibition, % at 18.7 µM; actives 0.46% (n = 360,000);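 active = every replicate showing at least 50% inhibition; inconclusive = mean inhibition at least 50% but not in every replicate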
Target sequence (P43351 whole entry, looked up): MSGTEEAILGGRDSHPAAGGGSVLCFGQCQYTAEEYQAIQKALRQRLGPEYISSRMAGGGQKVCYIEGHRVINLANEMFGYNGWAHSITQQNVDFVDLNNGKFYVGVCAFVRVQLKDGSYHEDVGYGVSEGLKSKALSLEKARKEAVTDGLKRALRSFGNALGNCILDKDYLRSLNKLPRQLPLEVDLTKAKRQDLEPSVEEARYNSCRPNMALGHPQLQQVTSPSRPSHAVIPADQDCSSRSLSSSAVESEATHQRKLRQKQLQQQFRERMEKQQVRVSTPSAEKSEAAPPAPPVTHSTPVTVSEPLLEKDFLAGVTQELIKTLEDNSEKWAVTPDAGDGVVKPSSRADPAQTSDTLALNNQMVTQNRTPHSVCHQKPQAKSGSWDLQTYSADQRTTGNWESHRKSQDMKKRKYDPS
S100A4 MyoIIA: inhibitors of S100A4-myosin IIA peptide binding, primary screen, biochemical, fluorescence polarization, TAMRA-MyoIIA peptide | Protein S100-A4 (Homo sapiens), P26447 | inhibition, % at 10.7 µM | actives 0.14% (n = 360,000) | AID 652163, 2013;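 active = mean inhibition of at least 70% across replicates, with every replicate also reaching that level; inconclusive = mean inhibition reaches 70% but some replicates fall short; inactive = mean inhibition below 70%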
Target sequence (P26447 whole entry, looked up): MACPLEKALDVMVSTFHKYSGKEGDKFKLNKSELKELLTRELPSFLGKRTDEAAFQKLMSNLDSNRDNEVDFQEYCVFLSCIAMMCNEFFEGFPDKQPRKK
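Material: S100A4 monomer (human). Medium: Calcium-containing HEPES buffer, pH 7.2. Probe or stimulus: labelled myosin peptide probe, 5 nM. Compound dosing: one concentration per compound. Timing: polarization read 5 min after assay mix addition, stable 5–60 min. Benchmarks: DMSO as neutral control, TFP as positive control.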
AF4-AF9 inh: inhibitors of AF4 peptide binding to AF9, primary screen, biochemical, AlphaScreen, biotin-AF4 peptide, FLAG-AF9, single point. actives 0.47% (n = 350,000). AID 651704, 2012. inhibition, % at 10 µM. Protein AF-9 (Homo sapiens), P42568;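 active = every replicate reaching a set inhibition limit, whatever the replicate mean, cut at about 25% in these data; inconclusive = mean inhibition reaches that limit but some replicates miss it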
Rad54 DNA ctr: DNA binding of candidate compounds, dose response, artefact control for RAD54 inhibitor project, biochemical, fluorescence polarization, cherry-pick; actives 8% (n = 460); shares compounds with RAD54 inh; AC50, µM (top dose mostly 35 µM); AID 651673, 2012; Acridine orange-DNA displacement, 20 min;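 active = signal drop giving an AC50 within twice the top valid tested concentration of each sample, actives reach about 35 µM in these data; inactive = activity opposite to expected, plus the rest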;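 also: polarization loss reports compound binding to salmon sperm DNA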
Hits are given with their value.

CCN(CC)CCCNc1nc(-c2ccccc2)nc2ccccc12 was read as RAD54 inh 85.0, dFosB act inactive and Rad54 DNA ctr inactive.
CCn1cc(C(=O)NCCN(C)C)c(=O)c2cc(F)c(N3CCN(C)CC3)cc21 was read as RAD54 inh 59.3, dFosB act inactive, RAD52 anneal inh inactive, S100A4 MyoIIA inactive, AF4-AF9 inh inactive and Rad54 DNA ctr inactive.
`O=C([C@H]1[C@H](CO)[C@H]2Cn3c(cccc3=O)[C@@H]1N2S(=O)(=O)c1ccccc1F)N1CCOCC1` gave RAD54 inh inactive, RAD52 anneal inh inactive, S100A4 MyoIIA inactive and AF4-AF9 inh inactive.
Screening Cn1c(C(=O)NCCCN2CCOCC2)cc2c(=O)n(C)c3ccccc3c21 returned RAD54 inh inconclusive, dFosB act inactive, RAD52 anneal inh inactive, S100A4 MyoIIA inactive, AF4-AF9 inh inactive and Rad54 DNA ctr inactive.
Screening CCCN(CCC)C(=O)c1ccc2c(=O)n(Cc3ccco3)c(=S)[nH]c2c1 returned dFosB act inactive, RAD52 anneal inh inactive, S100A4 MyoIIA inactive and AF4-AF9 inh inactive.
`CCN1CCN(CCCNC(=O)c2cc3c(=O)oc4ccc(C)cc4c3s2)CC1` gave RAD54 inh 52.6, dFosB act inactive, RAD52 anneal inh inactive, S100A4 MyoIIA inactive, AF4-AF9 inh inactive and Rad54 DNA ctr inactive.
For O=C(Nc1ccccc1)c1ccc2c(c1)OCCO2 the results were dFosB act inactive.
`c1ccc(CN2CCC(N3CCC(N4CCCCCC4)CC3)CC2)cc1` gave RAD54 inh inactive, dFosB act inactive, RAD52 anneal inh inactive and S100A4 MyoIIA inactive.
CCN(CC)CCCNc1nc2cc(OC)c(OC)cc2c2nc(-c3cccnc3)nn12 was read as RAD54 inh 114.6, dFosB act 245.1 and Rad54 DNA ctr inactive.
For Cc1c(Cl)ccc(S(=O)(=O)NCCCn2ccnc2)c1Cl the results were RAD54 inh inconclusive, dFosB act inactive, RAD52 anneal inh inactive, S100A4 MyoIIA inactive, AF4-AF9 inh inactive and Rad54 DNA ctr inactive.
`Cc1ccc(S(=O)(=O)N2C[C@H](O)COC[C@H]3O[C@@H](CC(=O)NCC4CCCCC4)CC[C@@H]32)cc1` gave RAD54 inh inactive, RAD52 anneal inh inactive, S100A4 MyoIIA inactive and AF4-AF9 inh inactive.
CCN(CC)CCCNc1nc2cc(OC)c(OC)cc2c2nc(-c3ccccc3)nn12 was read as RAD54 inh 106.0, dFosB act 181.2 and Rad54 DNA ctr inactive.
Cc1ccc2oc(=O)c3cc(C(=O)NCCCN4CCN(C)CC4)sc3c2c1 was read as RAD54 inh 62.2, dFosB act inactive, RAD52 anneal inh inactive, S100A4 MyoIIA inactive, AF4-AF9 inh inactive and Rad54 DNA ctr inactive.
`O=C(Nc1ccc(C2=NCCN2)cc1)c1ccc(C(=O)Nc2ccc(C3=NCCN3)cc2)c(Cl)c1` gave RAD54 inh inconclusive, dFosB act inactive, RAD52 anneal inh 72.6, S100A4 MyoIIA inactive, AF4-AF9 inh inactive and Rad54 DNA ctr inactive.
For C[C@@H]1CN([C@H](C)CO)C(=O)Cc2cc(NC(=O)CCC(F)(F)F)ccc2O[C@@H]1CN(C)Cc1ccc(Oc2ccccc2)cc1 the results were RAD54 inh inactive.
`COc1cc2[nH]c3c(=O)n(CCN(C(C)C)C(C)C)cnc3c2cc1OC` gave RAD54 inh inconclusive, dFosB act inactive and Rad54 DNA ctr inactive.
`CCNC(=O)C[C@H]1CC[C@H]2[C@@H](COC[C@H](O)CN2C(=O)C2CCOCC2)O1` gave RAD54 inh inactive, RAD52 anneal inh inactive, S100A4 MyoIIA inactive and AF4-AF9 inh inactive.
For CN1C(=O)c2cc(NS(C)(=O)=O)ccc2OC[C@H]2O[C@H](CC(=O)NC3CCCCC3)CC[C@H]21 the results were RAD54 inh inactive, RAD52 anneal inh inactive, S100A4 MyoIIA inactive and AF4-AF9 inh inactive.
CC/C(=N\Nc1ccnc2cc(Cl)ccc12)c1ccc(O)cc1 was read as RAD54 inh inactive, dFosB act inactive, RAD52 anneal inh inactive, S100A4 MyoIIA inactive and AF4-AF9 inh inactive.
Screening COc1cccc(NC(=O)Cn2nnc(C(=O)NCc3ccc4c(c3)OCO4)c2N)c1 returned RAD54 inh inactive, dFosB act inactive, RAD52 anneal inh inactive, S100A4 MyoIIA inactive and AF4-AF9 inh inactive.
`CCN(CC)CCOc1c(Br)ccc2c1sc1nc3n(c(=O)c12)CCC3` gave RAD54 inh 85.6, dFosB act inactive and Rad54 DNA ctr inactive.
`CCN(CC)CCn1c2ccccc2c2nc3ccc([N+](=O)[O-])cc3cc21` gave RAD54 inh inconclusive, dFosB act 51.1, RAD52 anneal inh inactive, S100A4 MyoIIA inactive, AF4-AF9 inh inactive and Rad54 DNA ctr inactive.
For Nc1ccc(-c2nc3c(ccc4ccccc43)[nH]2)cc1 the results were RAD54 inh 50.3, dFosB act inactive, RAD52 anneal inh inactive, S100A4 MyoIIA inactive, AF4-AF9 inh inactive and Rad54 DNA ctr inactive.
`COc1ccccc1Nc1nc(NCC2CCCO2)c2ccccc2n1` (stereo unspecified) gave RAD54 inh 67.5, dFosB act inactive, RAD52 anneal inh inactive, S100A4 MyoIIA inactive, AF4-AF9 inh inactive and Rad54 DNA ctr inactive.
Screening Cc1ccc2oc(=O)c3cc(C(=O)NCCCN4C(C)CCCC4C)sc3c2c1 (stereo unspecified) returned RAD54 inh 53.8, dFosB act inactive, RAD52 anneal inh inactive, S100A4 MyoIIA inactive, AF4-AF9 inh inactive and Rad54 DNA ctr inactive.
O=C(Cc1csc(Nc2nc(=S)[nH]c3ccccc23)n1)NCc1cccc(Cl)c1 was read as RAD54 inh inactive and dFosB act inactive.
CCN(CC)CCN(C(=O)c1ccc2ncsc2c1)c1nc2cc3c(cc2s1)OCO3 was read as RAD54 inh inconclusive, dFosB act inactive, RAD52 anneal inh inactive, S100A4 MyoIIA inactive, AF4-AF9 inh inactive and Rad54 DNA ctr inactive.
Screening COCC#Cc1ccc([C@H]2[C@H]3CN(C(=O)c4ccncc4)CC(=O)N3[C@H]2CO)cc1 returned RAD52 anneal inh inactive, S100A4 MyoIIA inactive and AF4-AF9 inh inactive.
`C[C@@H]1CN([C@@H](C)CO)C(=O)c2cc(NC(=O)CCCN(C)C)ccc2O[C@@H]1CN(C)Cc1ccccc1` gave RAD54 inh inactive, RAD52 anneal inh inactive, S100A4 MyoIIA inactive and AF4-AF9 inh inactive.
`COc1cc2nc(NCCCN3CCN(C)CC3)n3nc(-c4ccccc4)nc3c2cc1OC` gave RAD54 inh 102.2, dFosB act 165.9 and Rad54 DNA ctr inactive.
